Results pooled from the literature.
Lines come from different studies, so protocols differ.
Target: Serine/threonine-protein kinase MARK2 (MARK2, Homo sapiens, UniProt Q7KZI7)

SMILES	test	system	setting	measurement	value
NS(=O)(=O)c1ccc(CNc2nc(Nc3cccc(NC(=O)N4CCCC4)c3)ncc2C2CC2)cc1	enzyme activity, inhibitor, radiometric		1 µM	remaining activity	93%
COc1cc2ncnc(Nc3ccc(Oc4ccccc4)cc3C)c2cc1OC	enzyme activity, inhibitor		1 µM	inhibition	7%
Cc1nn(CC(F)(F)F)cc1Nc1ncc(Br)c(NCCc2cnc[nH]2)n1	enzyme activity, inhibitor, radiometric		1 µM	remaining activity	55%
CC(=O)Nc1c(C(C)=O)c(=O)n(C)c2nc(-c3ccc(Cl)cc3Cl)c(-c3ccc(Cl)cc3)cc12	cell-free assay, competition with immobilised ligand		1 µM	remaining binding	100%
Oc1cccc(-c2nc(N3CCOCC3)c3oc4ncccc4c3n2)c1	cell-free assay		0.5 µM	remaining signal	92.9%
C[C@@H]1CN(c2cc(-c3nn(C)c4ccc(OC5(C)CC5)cc34)ncn2)C[C@H](C)O1	cell-free assay, competition with immobilised ligand		1 µM	remaining binding	89%
CNC(=O)c1cc(Oc2ccc(NC(=O)Nc3ccc(Cl)c(C(F)(F)F)c3)cc2)ccn1	enzyme activity, inhibitor		0.3 µM	inhibition	28%
CN1CC(Oc2cnc(C#N)cc2-c2ccn3nc(NC(=O)C4CC4)cc3c2)C1	enzyme activity, inhibitor		1 µM	inhibition	-1%
Cc1ccc(Nc2nccc(N(C)c3ccc4c(C)n(C)nc4c3)n2)cc1S(N)(=O)=O	enzyme activity, inhibitor		10 µM	inhibition	16%
O=C(NCCCNc1nc(Nc2cccc(NC(=O)N3CCCC3)c2)ncc1C1CC1)C1CCC1	enzyme activity, inhibitor, radiometric		1 µM	remaining activity	6%
CNc1cccc2cc(C(=O)Nc3ccc(C(=O)O)cc3)c(=O)[nH]c12	enzyme activity, inhibitor		10 µM	inhibition	-5.3%
NS(=O)(=O)c1ccc(CNc2nc(Nc3cccc(CN4CCOCC4)c3)ncc2Br)cc1	enzyme activity, inhibitor, radiometric		1 µM	remaining activity	65%
CO[C@H]1CC[C@H](CNc2ccc(S(=O)(=O)NC(=O)c3ccc(N4CCN(CC5=C(c6ccc(Cl)cc6)CC(C)(C)CC5)CC4)cc3Oc3cnc4[nH]ccc4c3)cc2[N+](=O)[O-])CC1	cell-free assay, competition with immobilised ligand		1 µM	remaining binding	100%
CC/C(=N\NC(=O)NCc1cccc(O)c1)c1ccc(O)c(C)c1O	enzyme activity, inhibitor		0.1 µM	inhibition	-5.8%
CS(=O)(=O)N1CCCC(NC(=O)[C@H](CCC2CCCCC2)NC(=O)c2ccc(CNC(=O)c3cnc4ccccn34)cc2)C1 (stereo partly drawn)	cell-free assay, competition with immobilised ligand		0.1 µM	remaining binding	100%
N#CCCc1ccc2c(c1)-c1[nH]c3ccc([N+](=O)[O-])cc3c1CC(=O)N2	cell-free assay		0.5 µM	remaining signal	65.5%
FC(F)(F)Oc1cccc(-c2cnc3ccc(-c4ccncc4)nn23)c1	enzyme activity, inhibitor, radiometric		5 µM	activity vs control	99%
O=C(Nc1cnc(Oc2ccc(F)cc2)nc1)N1CCc2ncccc2[C@@H]1c1ccc(F)cc1	cell-free assay, competition with immobilised ligand		1 µM	remaining binding	90%
O=C(NCCCNc1ccnc(Nc2cccc(NC(=O)N3CCCC3)c2)n1)C1CCC1	enzyme activity, inhibitor, radiometric		1 µM	remaining activity	82%
CN(C)C(=O)Cn1cc(-c2nc(C3(c4ccc(-c5cnc(N)nc5)cc4)CC3)no2)cn1	cell-free assay, competition with immobilised ligand		1 µM	remaining binding	92%
c1cc(CN2CCOCC2)cc(Nc2nccc(NCCc3cnc[nH]3)n2)c1	enzyme activity, inhibitor, radiometric		1 µM	remaining activity	93%
COc1cccc2c(NCc3ccccc3)nc(-n3c(N)nc4ccccc43)nc12	target engagement in cells, inhibitor, chemoproteomics		20 mM	inhibition	-7.2%
CCN1CCN(Cc2ccc(NC(=O)c3ccc(C)c(Oc4ccnc5[nH]ccc45)c3)cc2C(F)(F)F)CC1	target engagement in cells, inhibitor, chemoproteomics	Huh-7	1 µM	inhibition	-10.4%
O=C(N[C@H]1CCCCC/C=C\C2C[C@@]2(C(=O)O)NC(=O)[C@@H]2C[C@@H](Oc3ccncc3)CN2C1=O)OC1CCCC1 (stereo partly drawn)	binding, competition with immobilised ligand		1 µM	remaining binding	81%
Nc1ncnc2occ(-c3ccc(NC(=O)Nc4cc(C(F)(F)F)ccc4F)cc3)c12	cell-free assay, inhibitor		20 µM	remaining signal	22%
O=C(NCCCNc1nc(Nc2cccc(NC(=O)N3CCCC3)c2)ncc1Br)C1CCC1	enzyme activity, inhibitor, radiometric		1 µM	remaining activity	2%
CN(C)C1CCN(CC#Cc2nn(C3CCCC3)c3nc(NCc4ccccc4)ncc23)C1 (stereo not drawn)	enzyme activity, inhibitor, FRET		1 µM	inhibition	3%
CCCCNc1ncc2c(-c3ccc(F)cc3)nn(C[C@H]3CC[C@H](N)CC3)c2n1	target engagement in cells, inhibitor, chemoproteomics		20 mM	inhibition	18%
Cc1nn(CC(F)(F)F)cc1Nc1ncc(C2CC2)c(NCCCNC(=O)C2CCC2)n1	enzyme activity, inhibitor, radiometric		1 µM	remaining activity	93%
CC(=O)N1CCC(c2ccc(C(=O)NC3=NCCN3)cc2C(F)(F)F)CC1	cell-free assay, competition with immobilised ligand		1 µM	remaining binding	100%
